Measurements collected from several papers.
Compare with care: the assays were run in different laboratories.
DYRK3: Dual specificity tyrosine-phosphorylation-regulated kinase 3 (DYRK3, Homo sapiens, UniProt O43781)
PTGS2: Prostaglandin G/H synthase 2 (PTGS2, Homo sapiens, UniProt P35354)
BRDT BD1: Bromodomain testis-specific protein, BD1 (BRDT, Homo sapiens, UniProt Q58F21)

O=C(O)c1ccc2c(c1)nc(NCCc1ccccc1)c1ccncc12
remaining activity (DYRK3; enzyme activity; inhibitor; radiometric; 1 µM): 3%

O=C(O)c1ccc(O)cc1
inhibition (PTGS2; enzyme activity; inhibitor; 15.63 µg/mL): 100%

Cc1cnc(Nc2ccc(OCCN3CCCC3)cc2)nc1Nc1cccc(S(=O)(=O)NC(C)(C)C)c1
ΔTm (CREB-binding protein (CREBBP, Homo sapiens, UniProt Q92793); thermal stability; DSF; 10 µM): 2.06 °C

Cc1cc2c(cc1N1C(=O)c3cccc4c(Cl)ccc(c34)C1=O)n(C)c(=O)n2C
ΔTm (BRDT BD1; thermal stability; DSF; 10 µM): -1 °C

O=c1cc(-c2ccc(O)cc2)oc2cc(O)cc(O)c12
inhibition (PTGS2; enzyme activity; inhibitor; 0.98 µg/mL): 28.2%

NS(=O)(=O)c1ccc(Nc2nc(-c3ccc(F)cc3)c3ccccc3n2)cc1
remaining binding (BRDT BD1; binding; competition with immobilised ligand; 1 µM): 6%

O=C(O)c1ccc2c(c1)nc(Nc1cccc(F)c1)c1ncncc12
remaining activity (Homeodomain-interacting protein kinase 2 (HIPK2, Homo sapiens, UniProt Q9H2X6); enzyme activity; inhibitor; radiometric; 1 µM): -1%

COc1ccc(-c2cc(=O)c3c(O)cc(O[C@@H]4O[C@H](CO)[C@@H](O)[C@H](O)[C@H]4O)cc3o2)cc1O
inhibition (PTGS2; enzyme activity; inhibitor; 3.9 µg/mL): 100%

O=C(O)c1ccc2c(c1)nc(Nc1cccc(F)c1)c1ccncc12
remaining activity (DYRK3; enzyme activity; inhibitor; radiometric; 1 µM): 0%

Oc1ccc(-c2nc(-c3ccncc3)c(-c3ccc(F)cc3)[nH]2)cc1
ΔTm (Transcription intermediary factor 1-beta (TRIM28, Homo sapiens, UniProt Q13263); thermal stability; DSF; 10 µM): -0.03 °C
